Experimental data: ChEMBL document CHEMBL3804777, “Identification and Preclinical Pharmacology of BMS-986104: A Differentiated S1P1 Receptor Modulator in Clinical Trials” (ACS Med Chem Lett, 2016)
Each block holds one compound with its values, some of them ahead of it. Calls of active or inactive are those of the source. No cut-off for these calls is given here.

Key:
[1] = biological target: T1, Sphingosine 1-phosphate receptor 4 (Homo sapiens, UniProt O95977); assay: Agonist activity at human S1P4 receptor by GTPgammaS binding assay; assay type: functional
T1 sequence (O95977 whole entry): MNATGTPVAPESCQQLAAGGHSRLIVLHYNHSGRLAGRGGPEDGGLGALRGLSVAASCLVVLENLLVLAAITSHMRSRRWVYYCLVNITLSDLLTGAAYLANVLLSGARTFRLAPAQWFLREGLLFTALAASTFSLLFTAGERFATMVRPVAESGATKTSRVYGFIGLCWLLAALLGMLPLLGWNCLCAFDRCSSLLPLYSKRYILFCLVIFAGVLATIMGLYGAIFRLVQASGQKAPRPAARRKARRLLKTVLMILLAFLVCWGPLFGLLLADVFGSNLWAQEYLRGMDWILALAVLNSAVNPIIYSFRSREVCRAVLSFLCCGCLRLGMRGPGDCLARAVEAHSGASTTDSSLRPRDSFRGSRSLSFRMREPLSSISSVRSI

Heart [2] = assay: Toxicity in guinea pig heart assessed as third degree AV block at 1000 nM after 10 mins by ECG analysis; assay type: tissue-based, Cavia porcellus; conditions: 1 µM
Outline: (§1)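 Isolated guinea pig hearts perfused with the phosphate at the stated concentrations; ventricular rate and atrioventricular conduction (third-degree AV block) monitored.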

[3] = biological target: T2, Sphingosine 1-phosphate receptor 1 (Homo sapiens, UniProt P21453); assay: Agonist activity at human S1P1 receptor expressed in CHO cells assessed as cAMP accumulation after 30 mins by HTRF analysis; assay type: functional, cell-based
[4] = biological target: T3, Sphingosine 1-phosphate receptor 3 (Homo sapiens, UniProt Q99500); assay: Antagonist activity at human S1P3 receptor by GTPgammaS binding assay; assay type: functional
[5] = biological target: T2, Sphingosine 1-phosphate receptor 1; assay: Agonist activity at human S1P1 receptor expressed in CHO cells co-expressing GFP assessed as cellular internalization after 45 mins by Hoechst assay; assay type: cell-based
Mus musculus [6] = assay: Reduction of blood lymphocyte level in BALB/c mouse administered through oral gavage after 24 hrs by hematology analysis; assay type: functional, organism-based; conditions: for ED50: po
Heart [7] = assay: Toxicity in guinea pig heart assessed as third degree AV block at 100 nM after 10 mins by ECG analysis; assay type: tissue-based, Cavia porcellus; conditions: 0.1 µM; outline: as §1
[8] = biological target: Sphingosine 1-phosphate receptor 5 (Homo sapiens, UniProt Q9H228); assay: Agonist activity at human S1P5 receptor by GTPgammaS binding assay; assay type: functional
[9] = biological target: T2, Sphingosine 1-phosphate receptor 1; assay: Agonist activity at human S1P1 receptor expressed in CHO cells assessed as ERK phosphorylation after 7 mins by alphaLISA; assay type: cell-based
[10] = biological target: T3, Sphingosine 1-phosphate receptor 3; assay: Agonist activity at human S1P3 receptor by GTPgammaS binding assay; assay type: functional
Heart [11] = assay: Toxicity in guinea pig heart assessed as reduction in ventricular rate at 100 nM after 10 mins by ECG analysis; assay type: tissue-based, Cavia porcellus, Cardiac ventricle; conditions: 0.1 µM; outline: as §1
[12] = Toxicity in human-inducible pluripotent stem cell-derived Cardiomyocyte assessed as reduction in cardiomyocyte beating at 1 nM after 2 hrs; set-up: scale not given: the % may be the effect or the level left; conditions: cardiac muscle cell, 0.001 µM
Outline: (§2)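 Cultured human iPSC-derived cardiomyocytes expressing S1P1 and S1P3, exposed to a range of concentrations of the phosphate; beating rate measured and the no-effect concentration determined.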

Heart [13] = assay: Toxicity in guinea pig heart assessed as reduction in ventricular rate at 1000 nM after 10 mins by ECG analysis; assay type: tissue-based, Cavia porcellus, Cardiac ventricle; conditions: 1 µM; outline: as §1
Mus musculus [14] = assay: Reduction in CD4 gene expression in SCID mouse with CD45RBhiCD4+ T-cell transfer-induced colitis model of inflammatory bowel disease at 5 mg/kg, po dosed every other day for 5 weeks by RT-PCR method; assay type: functional; conditions: 840 h
Outline: (§3)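 CD45RBhiCD4+ T-cell transfer colitis in mice; oral alternate-day dosing for 5 weeks, compared with vehicle. Read-outs: body weight, colon length, histological colon inflammation and tissue damage, and colon gene expression by RT-PCR (IFN-γ, IL-2, CD4, B220, CD11b, Fcgr4, Ifit1, OASL2).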

Mus musculus [15] = assay: Reduction in CD11b gene expression in SCID mouse with CD45RBhiCD4+ T-cell transfer-induced colitis model of inflammatory bowel disease at 5 mg/kg, po dosed every other day for 5 weeks by RT-PCR method; assay type: functional; conditions: 840 h; outline: as §3
Mus musculus [16] = assay: Reduction in body weight loss in SCID mouse with CD45RBhiCD4+ T-cell transfer-induced colitis model of inflammatory bowel disease at 1 mg/kg, po dosed daily for 5 weeks; assay type: functional, organism-based
Outline: (§4)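 CD45RBhiCD4+ T-cell transfer colitis in mice; oral dosing at 1 mg/kg/day for 5 weeks, compared with vehicle. Read-outs: body weight, colon length, and colon gene expression by RT-PCR (IFN-γ, IL-2, CD4, B220, CD11b, Fcgr4, Ifit1, OASL2).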

Mus musculus [17] = assay: Reduction in Fcgr4 gene expression in SCID mouse with CD45RBhiCD4+ T-cell transfer-induced colitis model of inflammatory bowel disease at 5 mg/kg, po dosed every other day for 5 weeks by RT-PCR method; assay type: functional; conditions: 840 h; outline: as §3
Mus musculus [18] = assay: Reduction in lymphocyte level in BALB/c mouse assessed as blood lymphocyte level at 30 mg/kg, po after 24 hrs by hematology analysis (reference value: 5.13 to 8.02 10^3/mm3); assay type: functional
Mus musculus [19] = assay: Pulmonary toxicity in BALB/c mouse assessed as BAL protein levels at 30 mg/kg, po after 24 by hematology analysis (reference value: 8.2 to 8.3 mg/dL); assay type: organism-based; conditions: in vivo
Mus musculus [20] = assay: Reduction in B220 gene expression in SCID mouse with CD45RBhiCD4+ T-cell transfer-induced colitis model of inflammatory bowel disease at 5 mg/kg, po dosed every other day for 5 weeks by RT-PCR method; assay type: functional; conditions: 840 h; outline: as §3
Mus musculus [21] = assay: Reduction in Ifit1 gene expression in SCID mouse with CD45RBhiCD4+ T-cell transfer-induced colitis model of inflammatory bowel disease at 5 mg/kg, po dosed every other day for 5 weeks by RT-PCR method; assay type: functional; conditions: 840 h; outline: as §3
Mus musculus [22] = assay: Pulmonary toxicity in BALB/c mouse assessed as BAL protein levels at 0.5 mg/kg, po after 24 by hematology analysis (reference value: 8.2 to 8.3 mg/dL); assay type: organism-based; conditions: in vivo
Mus musculus [23] = assay: Reduction in lymphocyte level in BALB/c mouse assessed as blood lymphocyte level at 10 mg/kg, po after 24 hrs by hematology analysis (reference value: 5.13 to 8.02 10^3/mm3); assay type: functional
Mus musculus [24] = assay: Reduction in lymphocyte level in BALB/c mouse assessed as blood lymphocyte level at 0.5 mg/kg, po after 24 hrs by hematology analysis (reference value: 5.13 to 8.02 10^3/mm3); assay type: functional
Mus musculus [25] = assay: Induction of colon length shortening in SCID mouse with CD45RBhiCD4+ T-cell transfer-induced colitis model of inflammatory bowel disease at 1 mg/kg, po dosed daily for 5 weeeks; assay type: functional, organism-based; outline: as §4
Mus musculus [26] = assay: Reduction in IL2 gene expression in SCID mouse with CD45RBhiCD4+ T-cell transfer-induced colitis model of inflammatory bowel disease at 5 mg/kg, po dosed every other day for 5 weeks by RT-PCR method; assay type: functional; conditions: 840 h; outline: as §3
Mus musculus [27] = assay: Pulmonary toxicity in BALB/c mouse assessed as BAL protein levels at 10 mg/kg, po after 24 by hematology analysis (reference value: 8.2 to 8.3 mg/dL); assay type: organism-based; conditions: in vivo
Mus musculus [28] = assay: Reduction in OASL2 gene expression in SCID mouse with CD45RBhiCD4+ T-cell transfer-induced colitis model of inflammatory bowel disease at 5 mg/kg, po dosed every other day for 5 weeks by RT-PCR method; assay type: functional; conditions: 840 h; outline: as §3
Mus musculus [29] = assay: Reduction in IFNgamma gene expression in SCID mouse with CD45RBhiCD4+ T-cell transfer-induced colitis model of inflammatory bowel disease at 5 mg/kg, po dosed every other day for 5 weeks by RT-PCR method; assay type: functional; conditions: 840 h; outline: as §3
[30] = Drug metabolism in BALB/c mouse whole blood assessed as whole blood phosphate area ratio at 10 uM after 4 hrs by LC/MS/MS analysis; assay type: ADME, tissue-based
Outline: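 Mouse whole blood incubated with the amino-alcohol prodrug; phosphorylated product measured by LC/MS/MS after 4 h to give the relative extent of phosphate ester formation.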

Mus musculus [31] = assay: Reduction of blood lymphocyte level in BALB/c mouse at 1 mg/kg administered through oral gavage after 24 hrs by hematology analysis; assay type: functional; set-up: scale not given: the % may be the effect or the level left
Outline: (§5)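 Mice given a single oral 1 mg/kg dose; circulating lymphocytes counted 24 h later as the pharmacodynamic marker.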

Heart [32] = assay: Toxicity in guinea pig heart assessed as third degree AV block at 1 nM after 10 mins by ECG analysis; assay type: tissue-based, Cavia porcellus; conditions: 0.001 µM; outline: as §1
[33] = Toxicity in human-inducible pluripotent stem cell-derived Cardiomyocyte assessed as reduction in cardiomyocyte beating after 2 hrs; conditions: cardiac muscle cell; outline: as §2
Heart [34] = assay: Toxicity in guinea pig heart assessed as reduction in ventricular rate at 1 nM after 10 mins by ECG analysis; assay type: tissue-based, Cavia porcellus, Cardiac ventricle; conditions: 0.001 µM; outline: as §1
[35] = Toxicity in human-inducible pluripotent stem cell-derived Cardiomyocyte assessed as reduction in cardiomyocyte beating at 0.1 nM after 2 hrs; conditions: cardiac muscle cell, 0.0001 µM; outline: as §2
Mus musculus [36] = assay: Reduction in blood lymphocyte level in BALB/c mouse at 1 mg/kg, po after 24 hrs by hematology analysis; assay type: functional, organism-based; outline: as §5

T2 sequence (P21453 whole entry): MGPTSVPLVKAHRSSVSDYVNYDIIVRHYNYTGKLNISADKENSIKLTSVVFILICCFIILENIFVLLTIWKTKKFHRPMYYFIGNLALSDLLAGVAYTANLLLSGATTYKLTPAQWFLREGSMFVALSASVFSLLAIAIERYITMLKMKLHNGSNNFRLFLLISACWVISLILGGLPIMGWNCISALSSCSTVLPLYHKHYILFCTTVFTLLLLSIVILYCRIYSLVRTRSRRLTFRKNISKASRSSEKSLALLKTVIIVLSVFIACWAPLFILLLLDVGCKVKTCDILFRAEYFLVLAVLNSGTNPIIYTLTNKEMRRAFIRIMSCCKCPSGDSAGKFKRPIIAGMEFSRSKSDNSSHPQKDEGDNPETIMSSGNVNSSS
T3 sequence (Q99500 whole entry): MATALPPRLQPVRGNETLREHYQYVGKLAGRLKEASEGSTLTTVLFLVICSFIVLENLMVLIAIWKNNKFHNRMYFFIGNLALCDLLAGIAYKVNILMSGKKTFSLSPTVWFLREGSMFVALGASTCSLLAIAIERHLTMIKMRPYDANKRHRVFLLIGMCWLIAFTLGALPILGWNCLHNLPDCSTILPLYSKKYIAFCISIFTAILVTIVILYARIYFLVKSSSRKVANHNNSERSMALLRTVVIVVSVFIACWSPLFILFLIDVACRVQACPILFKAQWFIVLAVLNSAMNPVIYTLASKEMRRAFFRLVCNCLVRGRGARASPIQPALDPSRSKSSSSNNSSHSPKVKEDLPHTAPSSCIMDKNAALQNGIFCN
Chain of Sphingosine 1-phosphate receptor 5 (Q9H228 whole entry): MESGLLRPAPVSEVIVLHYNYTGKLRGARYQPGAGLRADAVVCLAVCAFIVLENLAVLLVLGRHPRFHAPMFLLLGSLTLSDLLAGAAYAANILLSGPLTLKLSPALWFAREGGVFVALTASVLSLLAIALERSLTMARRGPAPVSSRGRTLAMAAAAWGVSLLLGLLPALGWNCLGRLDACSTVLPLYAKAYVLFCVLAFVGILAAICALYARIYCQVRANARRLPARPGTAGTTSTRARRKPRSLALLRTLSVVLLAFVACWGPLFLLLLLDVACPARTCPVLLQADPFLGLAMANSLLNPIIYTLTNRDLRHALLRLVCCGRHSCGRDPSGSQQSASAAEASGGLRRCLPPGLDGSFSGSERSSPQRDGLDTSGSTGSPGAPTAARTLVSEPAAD

Structure (SMILES): CCCCCCCCc1ccc(CCC(N)(CO)CO)cc1 [FINGOLIMOD]
inhibition in vivo at 5 mg/kg (Mus musculus [14]): 60% | inhibition in vivo at 5 mg/kg (Mus musculus [15]): 45% | inhibition (Mus musculus [16]): Active | inhibition in vivo at 5 mg/kg (Mus musculus [17]): 25% | Activity (Mus musculus [18]): 0.29 ×10³ /mm3 | Activity (Mus musculus [19]): 71 mg/dL | inhibition in vivo at 5 mg/kg (Mus musculus [20]): 55% | inhibition in vivo at 5 mg/kg (Mus musculus [21]): 16% | Activity (Mus musculus [22]): 7.5 mg/dL | Activity (Mus musculus [23]): 0.92 ×10³ /mm3 | Activity (Mus musculus [24]): 1.28 ×10³ /mm3 | Activity (Mus musculus [25]): Active | inhibition in vivo at 5 mg/kg (Mus musculus [26]): 68% | Activity (Mus musculus [27]): 34.2 mg/dL | inhibition in vivo at 5 mg/kg (Mus musculus [28]): 7% | inhibition in vivo at 5 mg/kg (Mus musculus [29]): 30%

Structure (SMILES): CCCCCCC1CCc2cc(C3CCC(N)(CO)C3)ccc2C1 (stereo in doubt; 3g)
Ratio [30]: 0.02

Structure (SMILES): CCCCCCC1CCc2cc(C3CCC(N)(CO)C3)ccc2C1 (stereo in doubt; 3b)
Activity (Mus musculus [36]): Active

Further lines, with some results ahead:

EC50 [1]: 10.5 nM | EC50 [3]: 0.006 nM | IC50 [4]: > 1000 nM | EC50 [5]: 0.114 nM | EC50 (Mus musculus [6]): 7.9 nM | EC50 [8]: 10.7 nM | EC50 [9]: 8.16 nM | EC50 [10]: > 1000 nM
Structure (SMILES): CCCCCC[C@@H]1CCc2cc([C@H]3CC[C@](N)(COP(=O)(O)O)C3)ccc2C1
Activity (Heart [2]): Toxic | ED50 (Mus musculus [6]): 0.12 mg/kg | Activity (Heart [7]): Non-toxic | Activity (Heart [11]): Non-toxic | Activity [12]: Non-toxic | Activity (Heart [13]): Toxic

Ratio [30]: 0.6
Structure (SMILES): CCCCCCC1CCc2cc(C3CCC(N)(CO)C3)ccc2C1 (stereo in doubt; 3f)
Activity (Mus musculus [31]): 80%

EC50 [1]: 0.09 nM | EC50 (Mus musculus [6]): 5.6 nM
Structure (SMILES): CCCCCCCCc1ccc(CCC(N)(CO)COP(=O)(O)O)cc1 (configuration not stated)
Activity (Heart [32]): Toxic | ED50 (Mus musculus [6]): 0.017 mg/kg | Activity [33]: Dose-dependent effect | Activity (Heart [34]): 32 bpm | Activity [12]: 35% | Activity [35]: Non-toxic
